Reference: ChEMBL document CHEMBL1157852, “Modulation of doxorubicin activity in cancer cells by conjugation with fatty acyl and terpenyl hydrazones” (Eur J Med Chem, 2010)
Activity calls are given as the source filed them. The calls are words filed in the database; no cut-off is given here.

How the values were obtained:
518A2 [1] = assay: Induction of apoptosis in human 518A2 cells assessed as increase of caspase 8 activity at 5 uM measured up to 12 hrs by luminometric assay; assay type: functional, cell-based
Outline: (§1)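 HL-60 and 518A2 cells treated with 5 µM compound and sampled at intervals from 1 to 24 h. Lysed in 50 mM Tris-HCl pH 7.4, 150 mM NaCl, 1% Triton X-100 with protease inhibitors for 15 min at 4 °C, spun at 800 g. Protein measured by Bradford. Caspase-3/7, -8 and -9 activities read with luminogenic peptide substrates; reported as relative luminescence.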

[2] = Cytotoxicity against human 518A2 cells after 48 hrs by MTT assay; assay type: functional, cell-based; details: 518A2, 48 h
Outline: (§2)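 MTT assay. Cells seeded and cultured 24 h, then exposed to compound for 24, 48 or 72 h. MTT added to a final 0.05% (HL-60, 518A2) or 0.1% (KB-V1, MCF-7) for 2 h. Formazan dissolved in 10% SDS/DMSO with 0.6% acetic acid; absorbance read at 570 nm against 630 nm background. Viability taken relative to untreated controls (100%). IC50 from concentration-response curves, mean ± SD of four independent experiments.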

[3] = Cytotoxicity against human vinblastine-resistant KBV1 cells after 48 hrs by MTT assay; assay type: functional, cell-based; details: KB-V1, 48 h; outline: as §2
HL-60 [4] = assay: Cytotoxicity against human HL60 cells after 24 hrs by MTT assay; assay type: functional, cell-based; details: HL-60, 24 h; outline: as §2
MCF7 = assay: Cytotoxicity against human doxorubicin-resistant MCF7 cells by MTT assay; assay type: functional
HL-60 [5] = assay: Cytotoxicity against human HL60 cells after 48 hrs by MTT assay; assay type: functional, cell-based; details: HL-60, 48 h; outline: as §2
[6] = Cytotoxicity against human 518A2 cells assessed as increase in ROS production at 5 uM after 72 hrs by NBT reduction assay relative to control; assay type: functional
Outline: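 NBT assay. HL-60 cells (0.5×10⁶/mL) or trypsinised 518A2 cells (5×10⁴/mL) pre-incubated 24 h at 37 °C, then given compound at a final 5 µM for 24 or 72 h. Medium removed; cells incubated with 0.1% NBT for 1 h (HL-60) or 4 h (518A2). Diformazan dissolved in 2 M KOH/DMSO; A630 read against 405 nm. Given as % of untreated controls; double quadruplicates.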

518A2 [7] = assay: Induction of apoptosis in human 518A2 cells assessed as increase of caspase 3 activity at 5 uM measured up to 12 hrs by luminometric assay; assay type: functional, cell-based; outline: as §1
[8] = Cytotoxicity against human vinblastine-resistant KBV1 cells after 24 hrs by MTT assay; assay type: functional, cell-based; details: KB-V1, 24 h; outline: as §2
HL-60 [9] = assay: Induction of apoptosis in human HL60 cells assessed as increase of ratio of Bax to Bcl-2 mRNA expression at 5 uM after 6 to 18 hrs by RT-PCR analysis; assay type: functional, cell-based
Outline: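 Real-time PCR of bax and bcl-2 mRNA in HL-60 cells after 6 h and 18 h exposure to test compound. Each gene was normalised to GAPDH, and the bax/bcl-2 expression ratio was reported.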

518A2 [10] = assay: Induction of apoptosis in human 518A2 cells assessed as appearance of intact mitochondria in cytosol at 5 uM after 18 hrs using JC1 dye relative to control; assay type: functional
Outline: (§3)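 Mitochondrial membrane potential measured with JC-1. Cells exposed to 5 µM compound for 6 or 18 h, pelleted at 400 g, stained with 0.2× JC-1 at 37 °C for 15 min (HL-60) or 35 min (518A2), washed and resuspended in PBS. Red fluorescence (ex 585/em 590 nm) and green (ex 510/em 527 nm) read; red/green ratio relative to untreated controls (100%). Mean ± SD, four independent experiments.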

518A2 [11] = assay: Induction of apoptosis in human 518A2 cells assessed as appearance of intact mitochondria in cytosol at 5 uM after 6 hrs using JC1 dye relative to control; assay type: functional; outline: as §3

## COc1cccc2c1C(=O)c1c(O)c3c(c(O)c1C2=O)C[C@@](O)(/C(CO)=N/NC(=O)CCCCCCCCCCC(=O)O[C@@H]1C[C@H](C)CC[C@H]1C(C)C)C[C@@H]3O[C@H]1C[C@H](N)[C@H](O)[C@H](C)O1.Cl
518A2 [1]
  Activity: inactive
[2]
  IC50: 160 nM
[3]
  IC50: 17.1 µM
HL-60 [4]
  IC50: 300 nM
MCF7
  Activity: 55 nM
HL-60 [5]
  IC50: 250 nM
[6]
  Activity: 38.3%
518A2 [7]
  Activity: inactive
[8]
  IC50: 30.5 µM
HL-60 [9]
  Activity: Active
518A2 [10]
  Activity: 71%
518A2 [11]
  Activity: 108%
